According to ChEMBL document CHEMBL2331084, “Synthesis and evaluation of oxime derivatives as modulators for amyloid beta-induced mitochondrial dysfunction” (Eur J Med Chem, 2013):

Tests used:
HT-22 [1] = assay: Inhibition of mPTP in mouse HT22 cells assessed as reduction in amyloid beta-induced mitochondrial membrane damage at 10 uM incubated for 10 mins prior to amyloid beta-challenge measured every 1 hr for 3 hrs by JC-1 based fluorometric analysis; format: cell-based; design: scale not given: the % may be the effect or the level left
In short: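 HT-22 cells, 30,000 per well, seeded a day earlier, loaded with 7.5 μM JC-1 (final) in phenol red-free Opti-MEM for 1 h 15 min at 37 °C, then PBS-washed. Compound solution at 10 μM for 10 min at 37 °C, then amyloid beta 1–42 solution at 10 μM. Red (ex/em 530/580) and green (485/530) fluorescence read hourly for 3 h. Green/red ratio change normalised to vehicle as 100%.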

HT-22 [2] = assay: Inhibition of mPTP in mouse HT22 cells assessed as recovery in amyloid beta-suppressed ATP level at 5 uM incubated for 10 mins prior to amyloid beta-challenge measured for 7 hrs relative to control; format: cell-based; design: scale not given: the % may be the effect or the level left
In short: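 HT-22 mouse hippocampal cells, grown in DMEM with 10% FBS at 37 °C and 5% CO2, were seeded the day before. Compound (10 µM solution) added 10 min before amyloid beta 1-42 (10 µM solution), then 7 h at 37 °C. Lysates normalised to equal protein by BCA, and ATP measured with a luciferase kit. % recovery is relative to the amyloid-treated vehicle. Viability is from ATP without amyloid beta.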

[3] = Cytotoxicity against mouse […] cells assessed as cell viability at 5 uM; format: cell-based; conditions: read-out: Activity
[4] = Cytotoxicity against mouse […] cells assessed as cell viability at 10 uM after 24 hrs by MTT assay; format: cell-based; conditions: read-out: Activity
HT-22 [5] = assay: Neuroprotective activity against in mouse HT22 cells assessed as inhibition of amyloid beta-induced toxicity at 10 uM incubated for 10 mins prior to amyloid beta-challenge measured after 24 hrs by MTT assay; format: functional
In short: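 HT-22 mouse hippocampal cells (DMEM, 10% FBS), 5000 per well, seeded a day before. Compound solution at 10 μM added 10 min before amyloid beta 1–42 solution at 10 μM, then 24 h at 37 °C. MTT 2 h, then acidified Triton/isopropanol for 1 h at RT, A570. Vehicle subtracted; % inhibition versus Aβ-treated vehicle; viability from wells without Aβ.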

| SMILES | Activity (HT-22 [1]) [%] | other results |
| --- | --- | --- |
| Brc1ccccc1/C=N/OC1CN2CCC1CC2 (stereo unspecified) | 93 |  |
| Clc1cccc(Cl)c1COc1ccccc1/C=N/OC1CN2CCC1CC2 (stereo unspecified) | 96 |  |
| CN1CCC(O/N=C/c2ccccc2OCc2ccc(Cl)cc2Cl)C1 (stereo unspecified) | 18 | Activity (HT-22 [2]): -9%; viability at 5 µM ([3]; HT22 cells): 90% |
| Clc1ccc(COc2ccccc2/C=N/OC2CN3CCC2CC3)cc1 (stereo unspecified) | 85 |  |
| CC(C)N1CCC(O/N=C/c2cccc(C(F)(F)F)c2)C1 (stereo unspecified) | 54 |  |
| Clc1ccc(COc2ccccc2/C=N/OC2CCN(Cc3ccccc3)C2)c(Cl)c1 (stereo unspecified) | 61 |  |
| Fc1cccc(/C=N/OC2CN3CCC2CC3)c1 (stereo unspecified) | 92 |  |
| Fc1cccc(COc2ccccc2/C=N/OC2CCN(Cc3ccccc3)C2)c1 (stereo unspecified) | 42 | Activity (HT-22 [2]): -201%; viability at 5 µM ([3]; HT22 cells): 74% |
| Brc1cccc(/C=N/OC2CN3CCC2CC3)c1 (stereo unspecified) | 95 |  |
| C(=N\OC1CN2CCC1CC2)/c1ccccc1Oc1ccccc1 (stereo unspecified) | 84 |  |
| CN1CCCC(O/N=C/c2ccccc2OCc2ccccc2)C1 (stereo unspecified) | 29 | Activity (HT-22 [2]): 15%; viability at 5 µM ([3]; HT22 cells): 112% |
| Fc1ccccc1COc1ccccc1/C=N/OC1CN2CCC1CC2 (stereo unspecified) | 82 |  |
| COc1ccccc1/C=N/OC1CCN(Cc2ccccc2)C1 (stereo unspecified) | 81 |  |
| FC(F)(F)c1ccccc1COc1ccccc1/C=N/OC1CN2CCC1CC2 (stereo unspecified) | 91 |  |
| CC(C)N1CCC(O/N=C/c2ccccc2OCc2ccccc2)C1 (stereo unspecified) | 19 | Activity (HT-22 [2]): -93%; viability at 5 µM ([3]; HT22 cells): 67% |
| CC(C)N1CCC(O/N=C/c2ccccc2OCc2cccc(F)c2)C1 (stereo unspecified) | 39 | Activity (HT-22 [2]): -223%; viability at 5 µM ([3]; HT22 cells): 94% |
| COc1ccccc1/C=N/OC1CCCN(C)C1 (stereo unspecified) | 257 |  |
| CN1CCC(O/N=C/c2ccccc2OCc2ccccc2)C1 (stereo unspecified) | 69 |  |
| FC(F)(F)c1cccc(/C=N/OC2CCN(Cc3ccccc3)C2)c1 (stereo unspecified) | 123 |  |
| CN1CCCC(O/N=C/c2ccccc2OCc2ccc(Cl)cc2Cl)C1 (stereo unspecified) | 64 |  |
| CN1CCC(O/N=C/c2ccccc2OCc2cccc(F)c2)C1 (stereo unspecified) | 42 | Activity (HT-22 [2]): 20%; viability at 5 µM ([3]; HT22 cells): 87% |
| COc1ccccc1/C=N/OC1CCN(C)C1 (stereo unspecified) | 147 |  |
| COc1cccc(/C=N/OC2CN3CCC2CC3)c1 (stereo unspecified) | 86 |  |
| NC(=O)CN1CCCC1=O [PIRACETAM] | 40 | viability at 24 h, 10 µM [4]: 132%; Activity (HT-22 [2]): 127%; inhibition at 10 µM (HT-22 [5]): 29%; viability at 5 µM [3]: 88% |
| Fc1cccc(COc2ccccc2/C=N/OC2CN3CCC2CC3)c1 (stereo unspecified) | 75 |  |
